# Assay outcomes as filed in PubChem.
# SENP6 block – SENP6 protease inhibition. Recombinant SENP6 catalytic domain, aminoluciferin luminescence. inhibition, % at 10 µM. 1.8% of 330,000 active. AID 2599;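 active = inhibition above about 50% at the single tested dose, limit read from the data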;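 also: plate controls were DMSO wells with enzyme for no effect and DMSO wells lacking enzyme for full effect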
# Target sequence (Q9GZR1 628-1112 limits assumed): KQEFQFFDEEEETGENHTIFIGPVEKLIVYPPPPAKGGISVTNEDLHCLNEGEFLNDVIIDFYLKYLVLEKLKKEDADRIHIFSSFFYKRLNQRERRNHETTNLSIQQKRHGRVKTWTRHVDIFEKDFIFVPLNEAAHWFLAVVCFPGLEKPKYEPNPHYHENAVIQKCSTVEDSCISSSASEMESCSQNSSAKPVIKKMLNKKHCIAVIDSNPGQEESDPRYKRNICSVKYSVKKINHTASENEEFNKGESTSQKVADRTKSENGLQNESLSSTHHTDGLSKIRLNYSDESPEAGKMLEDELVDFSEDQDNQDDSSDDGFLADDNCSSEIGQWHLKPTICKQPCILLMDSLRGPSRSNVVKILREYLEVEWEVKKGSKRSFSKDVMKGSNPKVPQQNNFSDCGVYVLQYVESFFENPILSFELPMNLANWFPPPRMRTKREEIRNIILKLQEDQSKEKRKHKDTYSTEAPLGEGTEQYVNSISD
# CendR NRP1 mod – NRP-1/CendR interaction modulation. O14786. FAM-RPARPAR peptide binding to NRP-1, fluorescence polarization. inhibition, % at 25 µM. 0.85% of 360,000 active. AID 602438;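 active = inhibition or corrected inhibition above about 18%, plus a signal ratio from 0.5 to 1.5, limit read from the data, passing the limit was not always enough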
# SENP1 FRET inh – blocks the human SENP1 SUMO protease catalytic domain; recombinant SENP1 catalytic domain, CyPet-SUMO1-YPet FRET cleavage; inhibition, % at 10 µM; 0.21% of 360,000 active; AID 624204;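 active = inhibition at least 30% at 10 µM, raw YFP signal under a set limit, fluorescence ratio 0.5 to 1.5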;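 also: 0% = enzyme with DMSO and 100% = no enzyme wells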
#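 system = hSENP1 catalytic domain, recombinant | reagent = SFCypet-SUMO1-SFYpet substrate at 25 nM | doses = one dose per compound, 10 µM, 0.5% DMSO | incubation = enzyme reaction for 50 min at room temperature, dark | measured by = FRET, CFP and YFP emission | controls = no-enzyme low, enzyme-DMSO high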
# SENP8 block-1 – blocks the human protease SENP8; purified SENP8, Z-RLRGG-aminoluciferin cleavage, luminescence; Q96LD8; 1.2% of 330,000 active; inhibition, % at 10 µM; AID 2540; in the data active = inhibition above about 50%
# SENP7 block – SENP7 protease inhibition; Q9BQF6; recombinant SENP7, Z-RLRGG-aminoluciferin luminescence, 40 min; inhibition, % at 5 µM; 1.5% of 330,000 active; AID 434973;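 active = inhibition above about 50% at the single test dose, limit read from the data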;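 also: plate controls were DMSO with enzyme for no effect and no enzyme buffer wells for full effect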
# SENP8 block-2 – SENP8 (human) protease inhibition. recombinant SENP8, Nedd8 substrate fluorescence. AID 602440. inhibition, % at 20 µM. 0.64% of 360,000 active. Q96LD8; in the data active = inhibition mostly above about 40%, no sharp cut-off; inactive = mostly below about 27%
# SENP8 confirm – human SENP8 inhibition, confirmed | shares compounds with SENP7 block | Recombinant SENP8, Z-RLRGG-aminoluciferin luminescence, 60 min | inhibition, % at 12.5 µM | 40% of 6,200 active;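 active = mean inhibition across replicates above about 50%, limit read from the data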
# SENP6 confirm – human SENP6 inhibition, confirmed. shares compounds with SENP7 block. recombinant SENP6, Z-RLRGG-aminoluciferin luminescence. inhibition, % at 12.5 µM. 58% of 6,200 active
# SENP7 confirm – confirmation of human SENP7 protease inhibitors | shares compounds with SENP7 block | recombinant SENP7, Z-RLRGG-aminoluciferin luminescence, 40 min | inhibition, % at 12.5 µM | 69% of 6,200 active | AID 488917
# Casp3 SENP sel – caspase-3 inhibition (SENP selectivity assay); shares compounds with SENP7 block; purified caspase-3, Z-DEVD-aminoluciferin luminescence, 60 min; inhibition, % at 12.5 µM; 60% of 6,200 active; AID 488918;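 active = mean inhibition above about 50%, limit read from the data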;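 also: plate controls were enzyme with DMSO for no effect and wells without caspase-3 for full effect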
# SENP luc ctr – luminescence interference (SENP counter-screen); shares compounds with SENP7 block; Pre-incubated SENP8/Z-RLRGG-aminoluciferin, luciferase luminescence interference; inhibition, % at 12.5 µM; 39% of 6,200 active;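 active = mean inhibition above about 50% when retested at one dose, limit read from the data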;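 also: plate controls were DMSO wells with completed reaction for no effect and substrate without enzyme for full effect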
# The depositor's hits bear a star; . = no result given. Sampled rows, rich in hits. Any-hit rate of the full collection: about 3.3%.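 The calls were made as follows, unless noted: active = mean inhibition above about 50% in the one-dose retest (limit read from the data); inactive = the rest.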
SMILES,SENP6 block,CendR NRP1 mod,SENP1 FRET inh,SENP8 block-1,SENP7 block,SENP8 block-2,SENP8 confirm,SENP6 confirm,SENP7 confirm,Casp3 SENP sel,SENP luc ctr
Cc1cc(C)n2c(NC3CCCC3)c(-c3cc4ccccc4o3)nc2n1,.,-22,-20,.,.,-296,.,.,.,.,.
COc1ccccc1NC(=O)CCc1c(C)nc2c(-c3ccc(F)cc3)c(C)nn2c1C,9,2,-2,7,0,-55,.,.,.,.,.
O=C(COC(=O)CCC(=O)c1ccc(F)cc1)Nc1cccc(S(=O)(=O)N2CCCC2)c1,88*,-2,5,-2,-2,16,3,-4,-10,-3,-2
Nc1ccccc1C(=O)Nc1cccc(C(=O)O)c1,95*,-8,3,92*,4,-164,96*,97*,101*,82*,96*
Cc1cccc(Nc2nc(-c3ccc(F)c(C)c3)cs2)n1,53*,1,2,44,55*,11,32,60*,76*,21,19
Cc1ccc(NC(=O)O/N=C/c2c(C)nn(C(C)(C)C)c2C)cc1Cl,52*,-3,1,47,52*,13,10,46,42,1,-3
C#CCNC(=O)C1=C[C@H](C2CCCCC2)C[C@H](OCc2ccc(CO)cc2)O1,6,-9,-1,6,-10,15,.,.,.,.,.
Cc1nn(-c2ccccc2)c(C)c1C(=O)OCC(=O)N(C)C1CCS(=O)(=O)C1 (configuration not stated),-8,10,1,-1,14,-16,.,.,.,.,.
O=C(Nc1nc2ccccc2s1)C1=NN(c2ccccc2)C(=O)CC1,-11,-8,-4,1,-1,-58,.,.,.,.,.
Cc1ccccc1-c1cc(-c2ccccc2O)n[nH]1,84*,-14,0,71*,83*,16,86*,85*,94*,42,62*
Cc1cccc(C(=O)Oc2ccc(/C=N/O)cc2)c1,76*,-8,2,69*,3,5,77*,73*,89*,74*,73*
CCc1ccc(NC(=O)C(CC)c2ccccc2)cc1 (configuration not stated),3,-5,2,-6,-3,21,.,.,.,.,.
O=C1c2ccccc2C(c2nnnn2-c2ccc3c(c2)OCCO3)N1Cc1cccc(F)c1 (configuration not stated),.,6,-5,.,.,16,.,.,.,.,.
C[C@@H]1CN([C@@H](C)CO)C(=O)CCCn2nncc2CO[C@@H]1CN(C)C(=O)Nc1cccc(Oc2ccccn2)c1,.,-2,1,.,.,6,.,.,.,.,.
CCOC(=O)C1=CCN(S(=O)(=O)c2ccc(C)cc2)C1c1cccc(Br)c1 (configuration not stated),.,14,2,.,.,22,.,.,.,.,.
O=C(NCCc1ccccc1)c1ccc2c(c1)OCCO2,72*,1,2,46,80*,6,73*,70*,89*,87*,75*
CC(C)(C)c1ccc2c(c1)C(=O)c1ccccc1C2=O,96*,-1,3,66*,96*,19,-2,59*,82*,44,44
COc1ccc(NC(=O)CN2CCN(c3c(C)cccc3C)CC2)cc1,13,6,1,3,3,10,.,.,.,.,.
Cc1ccc(/C=N/Nc2nnc(Cl)c3ccccc23)cc1,93*,-2,2,86*,95*,-10,44,49,42,37,17
CCOc1ccc2oc(C(=O)Nc3ccc4c(c3)OCO4)c(C)c2c1,73*,2,-19,65*,62*,-31,63*,4,86*,53*,38
Cc1cc(C(=O)Nc2ccc(OCc3ccccc3)cc2)c(C)o1,101*,-2,-2,94*,99*,18,74*,96*,101*,95*,64*
COc1ccccc1NC(=S)NNC(=O)c1ccccc1Br,75*,21*,0,46,71*,-13,21,16,15,6,15
COc1ccc(-c2cn3cc(C)ccc3n2)cc1Br,91*,-4,0,82*,86*,-366,38,87*,99*,86*,26
CN1C(=O)CC(Nc2cccc3cccc(N)c23)C1=O (configuration not stated),-10,8,-7,44,61*,13,9,24,7,-2,-3
Cc1cccc(NC(=S)NNC(=O)c2ccc3c(c2)OCO3)c1,24,-10,-1,13,7,-11,.,.,.,.,.
SMILES,SENP6 block,CendR NRP1 mod,SENP1 FRET inh,SENP8 block-1,SENP7 block,SENP8 block-2,SENP8 confirm,SENP6 confirm,SENP7 confirm,Casp3 SENP sel,SENP luc ctr
O=C(O)/C=C/c1cccc(NC(=O)c2ccccc2)c1,72*,2,1,48,69*,19,69*,66*,90*,91*,71*
CC(/C=C/c1ccc(O)cc1)=N/O,91*,-7,1,81*,85*,2,86*,84*,96*,93*,86*
Cc1onc(-c2ccccc2)c1C(=O)OCC(=O)c1ccc(F)cc1,.,0,-2,.,.,11,.,.,.,.,.
CC(=O)c1cccc(-c2ccnc3c2CC(C(=O)Nc2cccc(OC(F)(F)F)c2)O3)c1 (configuration not stated),.,-2,-3,.,.,13,.,.,.,.,.
Cc1cccc(C)c1NC(=O)C(c1ccnc2ccccc12)N1CCN(C)CC1 (configuration not stated),.,-4,2,.,.,-20,.,.,.,.,.
CCOc1ccc(Cl)cc1-c1cc(C(=O)Nc2ccc(C(C)C)cc2)[nH]n1,.,-5,1,.,.,14,.,.,.,.,.
O=C(/C=C/Nc1ccc(Br)cc1F)c1ccccc1,94*,-5,-16,94*,100*,-27,-27,15,36,65*,9
Nc1cccnc1Sc1ccc(Cl)cc1,55*,-8,-1,42,36,-44,-5,-7,-10,-5,-4
O=S1(=O)CC(N2CCC(Cc3ccccc3)CC2)CN1C1CCCC1 (configuration not stated),.,9,0,.,.,14,.,.,.,.,.
CCOc1ccc(/C=C/C(=O)c2ccccc2)cc1,76*,-4,-6,70*,83*,-5,-24,83*,88*,33,80*
O=C(Nc1ccc(F)cc1)C(CCc1ccccc1)N1CCN(c2cccc(C(F)(F)F)n2)CC1 (configuration not stated),.,3,-9,.,.,6,.,.,.,.,.
